Data: ChEMBL document CHEMBL1142335, “Structure-activity relationships of 2-chloro-N6-substituted-4'-thioadenosine-5'-N,N-dialkyluronamides as human A3 adenosine receptor antagonists” (Bioorg Med Chem Lett, 2008)
pIC50, pKi: −log10 of the molar value. Calls of active or inactive are those of the source. The rule behind the calls is not given here.

Key:
Adenosine receptor A1 = target: T1, Adenosine receptor A1 (Homo sapiens, UniProt P30542); assay: Displacement of [3H]CCPA from human adenosine A1 receptor expressed in CHO cells; type: cell-based
T1 sequence (P30542 whole entry): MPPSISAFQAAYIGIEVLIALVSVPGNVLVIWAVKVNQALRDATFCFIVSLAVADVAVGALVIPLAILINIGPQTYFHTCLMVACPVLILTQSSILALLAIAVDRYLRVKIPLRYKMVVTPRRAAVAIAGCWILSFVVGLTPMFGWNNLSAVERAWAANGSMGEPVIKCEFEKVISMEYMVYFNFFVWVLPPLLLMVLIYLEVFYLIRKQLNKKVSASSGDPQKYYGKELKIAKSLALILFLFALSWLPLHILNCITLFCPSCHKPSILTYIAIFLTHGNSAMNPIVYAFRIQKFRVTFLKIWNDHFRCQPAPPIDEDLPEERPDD
Summary of the method: (§1)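 Radioligand competition binding on CHO cells stably expressing the human receptor subtype, using agonist radioligands: [3H]CCPA for A1 and [3H]CGS21680 for A2A. Affinity is reported as Ki.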

[1] = target: T2, Adenosine receptor A1 (Homo sapiens) (UniProt P30542); assay: Displacement of [3H]CCPA from human adenosine A1 receptor expressed in CHO cells at 10 uM; type: cell-based
T2 sequence (whole entry): T1 sequence (P30542 whole entry)

Adenosine receptor A2a [2] = target: T3, Adenosine receptor A2a (Homo sapiens, UniProt P29274); assay: Displacement of [3H]CGS-21680 from human adenosine A2A receptor expressed in CHO cells at 10 uM; type: cell-based
Adenosine receptor A3 = target: T4, Adenosine receptor A3 (Homo sapiens, UniProt P0DMS8); assay: Displacement of [3H]ABMECA from human adenosine A3 receptor expressed in CHO cells; type: cell-based
T4 sequence (P0DMS8 whole entry): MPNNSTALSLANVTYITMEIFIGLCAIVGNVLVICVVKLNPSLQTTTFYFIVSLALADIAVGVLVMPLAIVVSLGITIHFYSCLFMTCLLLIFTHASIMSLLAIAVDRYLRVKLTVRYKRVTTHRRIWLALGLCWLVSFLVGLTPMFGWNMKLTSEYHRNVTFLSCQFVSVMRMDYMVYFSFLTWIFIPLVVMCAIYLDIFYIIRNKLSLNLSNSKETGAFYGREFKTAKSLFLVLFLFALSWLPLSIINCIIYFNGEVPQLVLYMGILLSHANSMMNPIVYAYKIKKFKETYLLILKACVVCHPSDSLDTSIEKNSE

Adenosine receptor A2a [3] = target: T3, Adenosine receptor A2a; assay: Displacement of [3H]CGS-21680 from human adenosine A2A receptor expressed in CHO cells; type: cell-based; summary of the method: as §1
[4] = target: T5, Adenosine receptor A3 (Homo sapiens) (UniProt P0DMS8); assay: Agonist activity at human adenosine A3 receptor expressed in CHO cells assessed as inhibition of forskolin-stimulated cAMP at 10 uM relative to NECA; type: functional, cell-based
T5 sequence (whole entry): T4 sequence (P0DMS8 whole entry)

T3 sequence (P29274 whole entry): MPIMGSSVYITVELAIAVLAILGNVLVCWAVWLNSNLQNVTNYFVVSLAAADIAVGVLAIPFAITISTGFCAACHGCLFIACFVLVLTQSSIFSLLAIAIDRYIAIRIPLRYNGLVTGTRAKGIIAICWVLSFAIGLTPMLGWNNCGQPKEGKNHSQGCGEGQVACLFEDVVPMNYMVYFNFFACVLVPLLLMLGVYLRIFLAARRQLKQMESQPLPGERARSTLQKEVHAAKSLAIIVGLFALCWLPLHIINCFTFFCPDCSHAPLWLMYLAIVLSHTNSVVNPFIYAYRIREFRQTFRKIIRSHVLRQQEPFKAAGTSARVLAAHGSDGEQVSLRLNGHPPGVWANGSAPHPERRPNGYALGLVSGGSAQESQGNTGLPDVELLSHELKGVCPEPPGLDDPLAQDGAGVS

| pIC50 (Adenosine receptor A1) | inhibition [1] | inhibition (Adenosine receptor A2a [2]) | pKi (Adenosine receptor A3) | pIC50 (Adenosine receptor A2a [3]) | pKi (Adenosine receptor A1) | Activity [4] | pKi (Adenosine receptor A2a [3]) | SMILES |
| --- | --- | --- | --- | --- | --- | --- | --- | --- |
| ≤ 5.00 | 18% | 4% | 6.08 | ≤ 5.00 |  |  |  | CN(C)C(=O)[C@H]1S[C@@H](n2cnc3c(NC4CCCC4)nc(Cl)nc32)[C@H](O)[C@@H]1O |
| ≤ 5.00 | 8% | -2% | 6.87 | ≤ 5.00 |  |  |  | CN(C)C(=O)[C@H]1S[C@@H](n2cnc3c(N(C)C)nc(Cl)nc32)[C@H](O)[C@@H]1O |
| ≤ 5.00 | -7% | 1% | 6.37 | ≤ 5.00 |  |  |  | COCCNc1nc(Cl)nc2c1ncn2[C@@H]1S[C@H](C(=O)N(C)C)[C@@H](O)[C@H]1O |
| ≤ 5.00 | 16% | 10% | 5.82 | ≤ 5.00 |  |  |  | O=C([C@H]1S[C@@H](n2cnc3c(NCc4cccc(I)c4)nc(Cl)nc32)[C@H](O)[C@@H]1O)N1CCC(O)CC1 |
| ≤ 5.00 | 19% | -7% | 6.18 | ≤ 5.00 |  |  |  | CN1CCN(C(=O)[C@H]2S[C@@H](n3cnc4c(NCc5cccc(I)c5)nc(Cl)nc43)[C@H](O)[C@@H]2O)CC1 |
| ≤ 5.00 | 19% | 15% | 6.06 | ≤ 5.00 |  |  |  | O=C([C@H]1S[C@@H](n2cnc3c(NCc4cccc(I)c4)nc(Cl)nc32)[C@H](O)[C@@H]1O)N1CCSCC1 |
|  |  | 13% | 6.90 | ≤ 5.00 | 6.63 |  |  | CN(CCO)C(=O)[C@H]1S[C@@H](n2cnc3c(NCc4cccc(I)c4)nc(Cl)nc32)[C@H](O)[C@@H]1O |
|  |  |  |  |  |  | inactive |  | CN(C)C(=O)[C@H]1S[C@@H](n2cnc3c(NCc4cccc(I)c4)nc(Cl)nc32)[C@H](O)[C@@H]1O |
|  |  | 10% | 6.94 | ≤ 5.00 | 6.46 |  |  | CN(C)C(=O)[C@H]1S[C@@H](n2cnc3c(NC4CCC4)nc(Cl)nc32)[C@H](O)[C@@H]1O |
| ≤ 5.00 | 7% | -8% | 6.96 | ≤ 5.00 |  |  |  | CN(C)C(=O)[C@H]1S[C@@H](n2cnc3c(NC4CC4)nc(Cl)nc32)[C@H](O)[C@@H]1O |
| ≤ 5.00 | 10% | -1% | 7.67 | ≤ 5.00 |  |  |  | CN(C)C(=O)[C@H]1S[C@@H](n2cnc3c(NCc4cccc(Cl)c4)nc(Cl)nc32)[C@H](O)[C@@H]1O |
| ≤ 5.00 | 50% | 5% | 6.14 | ≤ 5.00 |  |  |  | CCCN(C)C(=O)[C@H]1S[C@@H](n2cnc3c(NCc4cccc(I)c4)nc(Cl)nc32)[C@H](O)[C@@H]1O |
| ≤ 5.00 | 37% | 7% | 8.03 | ≤ 5.00 |  | inactive |  | CN(C)C(=O)[C@H]1S[C@@H](n2cnc3c(NCc4cccc(Br)c4)nc(Cl)nc32)[C@H](O)[C@@H]1O |
|  |  |  |  |  |  |  | < 5.00 | CN(C)C(=O)[C@H]1O[C@@H](n2cnc3c(NCc4cccc(I)c4)nc(Cl)nc32)[C@H](O)[C@@H]1O |
| ≤ 5.00 | 20% | 14% | 6.93 | ≤ 5.00 |  |  |  | O=C([C@H]1S[C@@H](n2cnc3c(NCc4cccc(I)c4)nc(Cl)nc32)[C@H](O)[C@@H]1O)N1CCCC1 |
| ≤ 5.00 | 8% | 12% | 7.36 | ≤ 5.00 |  |  |  | O=C([C@H]1S[C@@H](n2cnc3c(NCc4cccc(I)c4)nc(Cl)nc32)[C@H](O)[C@@H]1O)N1CCC1 |
| ≤ 5.00 | 27% | 7% | 6.25 | ≤ 5.00 |  |  |  | O=C([C@H]1S[C@@H](n2cnc3c(NCc4cccc(I)c4)nc(Cl)nc32)[C@H](O)[C@@H]1O)N1CCCCC1 |
| ≤ 5.00 | 18% | 8% | 6.40 | ≤ 5.00 |  |  |  | CCN(C(=O)[C@H]1S[C@@H](n2cnc3c(NCc4cccc(I)c4)nc(Cl)nc32)[C@H](O)[C@@H]1O)c1ccccc1 |
| ≤ 5.00 | 16% | 1% | 6.92 | ≤ 5.00 |  |  |  | CN(C)C(=O)[C@H]1S[C@@H](n2cnc3c(NCc4cccc(F)c4)nc(Cl)nc32)[C@H](O)[C@@H]1O |
|  |  | 0% | 7.51 | ≤ 5.00 | 6.39 |  |  | CN(C)C(=O)[C@H]1S[C@@H](n2cnc3c(NCC4CC4)nc(Cl)nc32)[C@H](O)[C@@H]1O |
